Screens deposited in PubChem by Columbia University Molecular Screening Center.
Only a selection was taken, and hits are over-represented in it overall.
Insulin prom act = activators of insulin promoter-driven GFP, primary screen, imaging, TRM-6 cells, eGFP reporter, cell count; plate-scaled: unstimulated 0, stimulated control 100; activation, % at 2 µM; 130,000 compounds, 0.81% hits;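 active = activation at 2 µM above a set limit, confirmed on inspection of the cell images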;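 note: share of cells whose green reporter signal exceeds an intensity cutoff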
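Test system: human fetal islet-derived TRM-6 cells with tamoxifen-inducible insulin promoter–eGFP reporter; schedule: overnight tamoxifen, then two-day compound incubation at 37 °C; measured by: high-content imaging of fixed cells with Hoechst nuclear stain; evaluation: percent cells above green-intensity threshold, converted to percent activation versus plate controls; control set: stimulated and unstimulated wells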
Hits are given with their value; 0 = inactive.

SMILES	Insulin prom act
Cc1ccccc1-n1c(C)nnc1SCc1cc(=O)oc2ccc3ccccc3c12	0
CCOC(=O)N1CCN(Cc2c(F)cccc2F)CC1	0
COc1ccc(/C=N/NC(=O)c2ccc(Br)o2)cc1Cn1cc([N+](=O)[O-])cn1	0
CC(=O)Nc1cccc(OCC(O)Cn2cnc3ccccc32)c1 (centres undefined)	0
NC(=O)C1CC(=O)N(c2ccc(OCc3ccc(Cl)cc3)cc2)C1 (centres undefined)	0
O=c1cc(O)nc(SCc2ccccc2)[nH]1	525.0
COc1ccccc1NS(=O)(=O)c1cc([N+](=O)[O-])ccc1N/N=C/c1c[nH]c2ccccc12	264
Cc1ccccc1-c1noc(-c2cccs2)n1	0
CCCNC(=O)NC(=O)COC(=O)CNS(=O)(=O)/C=C/c1ccccc1	0
Nc1nc(CSc2nnnn2-c2ccccc2)nc(N2CCCc3ccccc32)n1	447.1
CC(=NCCCNC1CCCCC1)C1=C(O)CC(C)(C)CC1=O	89.5
O=C(NC1CCCc2ccccc21)C1CCN(S(=O)(=O)c2ccccc2F)CC1 (centres undefined)	0
Oc1c(Cl)cc(Cl)c2cccnc12	0
O=C(COc1ccc(Cl)c(Cl)c1)NN1C(=O)C2C(C1=O)C1C=CC2C12CC2 (centres undefined)	0
CCc1cc(C(=O)N=Nc2c(O)[nH]c3c(Br)cc(Br)cc23)c2ccccc2n1	0
CC(NC(=O)c1ccc(C23CC4CC(CC(C4)C2)C3)cc1)C(=O)O (centres undefined)	0
O=C(CN1CCCc2ccccc21)NCCc1ccc(Cl)cc1	300
COC(=O)C1=C(C)N(CCc2c[nH]c3ccccc23)C(=O)/C1=C\N(C)C	408.6
COc1ccccc1OCCn1cc(/C=N/n2cnnc2)c2ccccc21	0
Cc1ccc(/C(O)=C2/C(=O)C(=O)N(CCN3CCOCC3)C2c2ccccn2)cc1 (centres undefined)	850.0
O=C(CSc1nnc(-c2ccncc2)n1CC1CCCO1)NCc1ccccc1 (centres undefined)	0
CC(C)CNC(=O)c1ccc(COc2ccc(Cl)cc2Cl)o1	0
COc1ccc(CCNC(=O)CSc2nc3cc(Cl)ccc3o2)cc1OC	0
O=C(CCn1c(=O)oc2ccccc21)N1CCN(c2ccccc2Cl)CC1	0
CC1=C(C(=O)NC(C)CCc2ccccc2)C2(CCC(C)CC2)OC1=O (centres undefined)	0
SMILES	Insulin prom act
CC(C)c1nnc(NC(=O)Cc2ccccc2[N+](=O)[O-])s1	0
COc1ccc2c(c1)c(C(O)CN1CCC(Cc3ccccc3)CC1)c(C)n2C (centres undefined)	0
O=C(NNC(=O)[C@H]1CC=CC[C@H]1C(=O)O)c1ccc(Cl)cc1Cl	0
COc1cccc(C2C(C(N)=O)=C(C)Nc3nc(-c4ccccc4Cl)nn32)c1 (centres undefined)	0
O=S(=O)(NCc1cccnc1)c1ccc2c(c1)OCCO2	469
CCCN1C(=O)c2ccc(C(=O)NCc3ccco3)cc2C1=O	0
COc1ccc(S(=O)(=O)N[C@@H](Cc2ccc(Cl)cc2)C(=O)N2CC[C@@]3(O)CCCC[C@H]3C2)cc1	0
Cc1ncsc1CCOC(=O)C1C2CC3CC(C2)CC1C3 (centres undefined)	0
Cc1ccc(CC(=O)N2CCN(c3ccccn3)CC2)cc1	0
Cc1ccc(C(=O)N/N=C/c2ccc([N+](=O)[O-])s2)cc1	0
Cc1[nH]c2ccccc2c1[C@H]1[C@@H](CC#N)C1(C)C	0
CCn1cc(-c2cc(C(=O)O)c3ccccc3n2)cn1	0
c1cc2c(cc1-c1csc(NNC3=NCCCCC3)n1)OCCO2	0
COc1cc(SC)ccc1C(=O)OC(C)C(=O)NC1CCCC1 (centres undefined)	0
Cc1ccc(C)c(N(CC(=O)NN=C2CCN(C)CC2)S(=O)(=O)c2ccccc2)c1	0
CCn1c(=O)cc(OCC(=O)Nc2cc(C)ccn2)c2ccccc21	0
O=C(N/C(=C/c1cccs1)C(=O)N1CCCCCC1)c1ccccc1	0
CCN1CCCc2cc(CN(CCN3CCOCC3)C(=S)Nc3ccc(OC)c(OC)c3)ccc21	425.0
CC(=O)c1cccc(NC(=O)C2CCN(S(=O)(=O)c3ccccc3)CC2)c1	0
O=C(c1ccccc1)c1ccc(C(=O)N2CCN(c3ccc(F)cc3)CC2)o1	0
CCc1nnc(NC(=O)CCC(=O)NCCc2ccc(OC)c(OC)c2)s1	0
O=C(CSCCO)Nc1ccc(C2CCCCC2)cc1	0
Fc1ccc(CSc2nncn2NCc2ccccc2)cc1	427.8
N#CCC(=N)N1CCN(c2ccccc2Cl)CC1	176.7
COc1ccc(S(=O)(=O)N2CC3CCCN3c3ccc(C(F)(F)F)cc32)cc1 (centres undefined)	0
SMILES	Insulin prom act
N#CC(C#N)=C(N)CSc1cccc[n+]1[O-]	0
COc1ccc(OC)c(Nc2nc(-c3cccs3)cs2)c1	0
O=C(c1cccnc1)N1CCN(C(=O)c2cccs2)CC1	456.3
CN1C2C=C3C(C#N)=C(N)C(C#N)(C#N)C(c4ccc(Br)cc4)C3C1CC2 (centres undefined)	0
CS(=O)(=O)N(CC(=O)NC1CCCC1)c1ccc2c(c1)OCCO2	0
CSc1ccc(/C=N/NC(=O)CNc2ccc3ccccc3c2)cc1	368.8
N/C(=N\OC(=O)CCC1CCCC1)c1ccccn1	0
CC(C)(C)c1cc(C(=O)NCc2ccccc2)ccn1	0
CCc1ccc(-c2nnn(CCC(=O)OC)n2)cc1	0
CC(=O)Oc1cc2c(cc1Cl)C1(CC(c3ccccc3Cl)O2)CC(C)(C)NC(=S)N1 (centres undefined)	0
CCN(CC)S(=O)(=O)c1ccc(NC2c3ncccc3C(=O)N2Cc2ccccc2)cc1 (centres undefined)	0
COc1cccc(C2CC(c3ccc(NS(C)(=O)=O)cc3)=NN2C(=O)c2ccccc2)c1OC (centres undefined)	0
COc1ccc(-n2c(SCC3OCCO3)nc3c(sc(=S)n3-c3ccccc3)c2=O)cc1OC	0
CCCN(CCC)C(=O)CSc1nc2ccccc2c(=O)n1C1CCCC1	0
CCSc1nnc(-c2ccc(S(=O)(=O)N3CCCC3)cc2)n1C	0
COc1ccc(N2CC(C(=O)NCCCN3CCOCC3)CC2=O)cc1 (centres undefined)	0
COc1ccc(CNS(=O)(=O)c2cc(OCC(N)=O)c(C)cc2Cl)cc1	0
CC1CCN(C(=O)COc2cccc3c2CCN(Cc2ccccc2)C3=O)CC1	0
CC1(C)Cc2ccccc2/C(=C/C(=O)N2CCCCCC2)N1	557
CCCOc1ccc(/C=N/Nc2ccccc2[N+](=O)[O-])c(OCCC)c1	0
CCOC(=O)NC(=S)Nc1c(C)n(C)n(-c2ccccc2)c1=O	0
O=C(NCCc1nc(-c2ccccc2)cs1)c1ccc(Br)cc1	0
Cc1ccc(OCCN2C(=O)NC3(CCc4ccccc4C3)C2=O)cc1 (centres undefined)	0
Cc1ccc(CC(=O)Nc2ccccc2N2CCOCC2)cc1C	0
CC12CN3CC(C)(CN(C1)C3c1ccc3c(c1)OCO3)C2=O (centres undefined)	437.5
SMILES	Insulin prom act
N#Cc1c(N2CCN(C(=O)c3ccccc3)CC2)nc(-c2ccccc2)c2c1CCCC2	79
CCN(CC)S(=O)(=O)c1ccc(F)cc1	0
NC(=O)CSCc1nc2ccccc2s1	0
C=CCn1c(SCC(=O)NC2CCCCC2)nnc1-c1ccc(OC)cc1	0
Cc1ccc(C2C3CSCC=C3C(C#N)=C(N)C2(C#N)C#N)cc1 (centres undefined)	0
COc1ccc(C(=O)NC(=S)NC2CCSC2=O)cc1 (centres undefined)	0
